Only some compounds are listed: those with a hit (about 1.9% of all), similar ones and a draw of the others.
PG9 Ab binder: binders of HIV-1 gp120 antibody PG9, primary screen, biochemical, TR-FRET | HIV-1 gp120 / PG9 antibody interaction | inhibition, % at 6.7 µM | 360,000 tested, 0.43% active | AID 624416, 2012 | TR-FRET gp120-PG9 antibody binding; in the data active = inhibition above about 8.5%
SKN-1 inh: suppressors of acrylamide-induced Pgst-4::GFP reporter in worms, primary screen, SKN-1 inhibitor project, whole organism, uHTS, GFP/RFP fluorescence ratio, strain VP596; C. elegans VP596 Pgst-4::GFP/RFP ratio, 24 h; inhibition, % at 21.8 µM; 360,000 tested, 0.49% active; AID 624304, 2012;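 active = interference check ratio from 0.5 to 1.5 plus GFP to RFP signal ratio inhibition reaching or exceeding a fixed threshold, cut at about 30% in these data, passing the limit was not always enough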
NR2E3 ag-1: NR2E3 agonists in two-hybrid cells, primary screen, cell-based, luminescence, CHO-S, Gal4-NCOR/VP16-NR2E3 | luciferase | 360,000 tested, 0.35% active | inhibition of corepressor binding, % at 3.98 µM | Photoreceptor-specific nuclear receptor (Homo sapiens), Q9Y5X4;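 active = inhibition above the mean of all tested compounds plus 3 SD, cut at about 70% in these data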;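 note: higher means lower luciferase signal from less NR2E3 corepressor binding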
MT1-MMP act inh: blockers of MT1-MMP proenzyme processing, primary screen, HT1080 RFP-PRO-GFP cells, GFP/RFP fluorescence | Matrix metalloproteinase-14 (Homo sapiens), P50281 | GFP/RFP ratio fluorescence, overnight; percent of plate control window, DMSO zero | GFP/RFP ratio change, % at 20 µM | 360,000 tested, 0.061% active;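 active = GFP/RFP ratio change of at least 30% with cell ATP level not reduced by more than half and red fluorescence within 50% of control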
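Material – HT1080 RFP-PRO-GFP cells · Control set – DMSO wells and RFP-L50D-GFP cells · Incubation – overnight cell settling, then overnight compound exposure, 37 °C, 5% CO2 · Compound dosing – single-point 20 µM compound, 1% DMSO · Read-out – GFP/RFP fluorescence ratio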
NR2E3 ag-2: inhibitors of NR2E3-RetCOR corepressor binding, primary screen, NR2E3 agonist project, biochemical, TR-FRET, GST-NR2E3, biotin-RetCOR; Photoreceptor-specific nuclear receptor (Homo sapiens), Q9Y5X4; 1536-well; inhibition of corepressor binding, % at 4.78 µM; 320,000 tested, 0.12% active; AID 2300, 2010;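 active = percent inhibition above the cutoff of mean plus 3 SD of all tested compounds, set per screening campaign, cut at about 20% in these data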
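Format: 1536-well format; test system: GST-NR2E3 and biotin-RetCOR proteins; read-out basis: percent inhibition of TR-FRET ratio; timing: 5 h incubation at 4 °C; detection: time-resolved FRET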
NR1D1 modulator: modulators of Rev-erb alpha DNA binding, primary screen, biochemical, FITC-DNA, fluorescence polarization, uHTS; Nuclear receptor subfamily 1 group D member 1 (Homo sapiens), P20393; Rev-erbα–FITC-DNA binding, 90 min; activity, % at 10 µM; 370,000 tested, 0.79% active; AID 1259318, 2017;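 active = activity above about 14%, limit read from the data; passing the limit was not always enough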
Target sequence (P20393 whole entry, looked up): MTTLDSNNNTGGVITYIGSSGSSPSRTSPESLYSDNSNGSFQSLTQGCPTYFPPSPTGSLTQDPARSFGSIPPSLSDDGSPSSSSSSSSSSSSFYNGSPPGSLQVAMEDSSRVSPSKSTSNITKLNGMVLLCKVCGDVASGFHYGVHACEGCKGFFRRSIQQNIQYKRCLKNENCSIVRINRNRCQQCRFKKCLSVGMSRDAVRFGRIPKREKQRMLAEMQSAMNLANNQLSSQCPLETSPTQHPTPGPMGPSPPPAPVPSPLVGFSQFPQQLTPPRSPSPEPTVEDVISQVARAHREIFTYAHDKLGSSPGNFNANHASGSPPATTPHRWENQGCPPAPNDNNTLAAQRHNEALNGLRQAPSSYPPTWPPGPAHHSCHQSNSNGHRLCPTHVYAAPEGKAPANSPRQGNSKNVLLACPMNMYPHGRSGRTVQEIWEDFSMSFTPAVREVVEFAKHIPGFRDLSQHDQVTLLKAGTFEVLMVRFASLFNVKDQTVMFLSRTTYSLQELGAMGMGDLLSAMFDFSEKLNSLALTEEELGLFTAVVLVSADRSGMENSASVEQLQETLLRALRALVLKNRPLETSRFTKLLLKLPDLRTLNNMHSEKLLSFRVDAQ
NR1D1 mod conf: modulators of Rev-erb alpha DNA binding, confirmation, biochemical, FITC-DNA, fluorescence polarization, single point | activation, % at 25 µM | shares compounds with NR1D1 modulator | 3,000 tested, 61% active | 90 min | AID 1259319, 2017;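 active = activation at or above a set limit, or at least 3 SD above the negative control mean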
RORg DNA counter: modulation of RORgamma DNA binding, dose response, counter-screen for Rev-erb alpha modulator project, biochemical, fluorescence polarization, FITC-DNA; 910 tested, 8% active; purified RORgamma protein-FITC-DNA binding; IC50, µM; shares compounds with NR1D1 modulator;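 active = Compounds whose fitted half-maximal concentration for disrupting protein-DNA binding is below 10 micromolar; the record names Rev-erb in its text, so the target is in doubt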
Large screens that a line does not name were inactive (follow-up assays come after a bar, where shown).

Cc1ccc(Cl)cc1N1CCN(S(=O)(=O)c2ccc(-c3ccc(=O)[nH]n3)o2)CC1	NR1D1 modulator 135 | NR1D1 mod conf 138 | RORg DNA counter inactive
Cc1ccc(S(=O)(=O)N/N=C/c2cccc([N+](=O)[O-])c2)cc1	none
C/C(CC(=O)Nc1ccc(C)c(Cl)c1)=N\NC(=O)Cc1ccccc1	none
O=C(NCCc1ccccc1)c1ccc2c(c1)S(=O)(=O)c1cc(Cl)ccc1C2=O	NR1D1 modulator 68 | NR1D1 mod conf 63 | RORg DNA counter inactive
CCCc1ccc(S(=O)(=O)NCCc2ccncc2)cc1	none
Cc1ccc(Cn2nc(C)c(NC(=O)CSc3nc4c(c(C(F)(F)F)n3)CCc3ccccc3-4)c2C)cc1	NR1D1 modulator 45 | NR1D1 mod conf 29
O=C(CSc1nc2cc(Cl)ccc2o1)NCCc1ccccc1	none
COc1ccc(-c2ccc(C#N)c(SCC(=O)Nc3sc4c(c3C#N)CCC4)n2)cc1OC	NR1D1 modulator 40 | NR1D1 mod conf 24
CCc1ccccc1N(C)S(=O)(=O)c1ccc2[nH]cc(C(=O)N3CCc4ccccc43)c(=O)c2c1	NR1D1 modulator 45 | NR1D1 mod conf 27
O=C(Nc1ccc(Br)cc1)c1cccc(S(=O)(=O)Nc2ccccn2)c1	none
O=C(NCCC(c1ccccc1)c1ccccc1)c1cnc2sccn2c1=O	NR1D1 modulator 26 | NR1D1 mod conf inactive
COc1ccc2c(c1)-c1c(ssc1=S)C(C)(C)N2C(=O)CSC1=NCCS1	NR1D1 modulator 21 | NR1D1 mod conf 30
CC1CCCN(S(=O)(=O)c2ccc(C(=O)Nc3ccccc3-c3nc4ccccc4[nH]3)cc2)C1 (stereo unspecified)	NR1D1 modulator 39 | NR1D1 mod conf inactive
Cc1ccccc1C(=O)NN(C)c1nc2ccccc2nc1C(F)(F)F	NR1D1 modulator 36 | NR1D1 mod conf 31
COc1ccc(NC(=O)c2sc3nc(N4CCCC4)c4c(c3c2N)CC(C)(C)OC4)c(OC)c1	NR1D1 modulator 53 | NR1D1 mod conf 30 | RORg DNA counter inactive
Cc1ccc(C)c(N2CCN(S(=O)(=O)c3ccc(-c4ccc(=O)[nH]n4)o3)CC2)c1	NR1D1 modulator 33 | NR1D1 mod conf inactive
O=C(c1cccc(-c2cncc3nccn23)c1)N1CCOCC1	none (no result: NR2E3 ag-2)
CC1(Cc2ccccc2Cl)C(=O)Nc2ccc(OC(F)(F)F)cc21 (stereo unspecified)	NR1D1 modulator 36 (no result: NR2E3 ag-2) | NR1D1 mod conf 45 | RORg DNA counter inactive
COc1ccc(-c2csc(-c3ccc(O)cc3)n2)cc1	none
CCn1c(SCC(=O)Nc2nccs2)nnc1-c1cc2cccc(OC)c2o1	none (no result: NR2E3 ag-2)
Cc1ccc(/C=C/c2nnc(-c3cccs3)o2)cc1	none (no result: MT1-MMP act inh)
COc1ccc(/C=C2/SC(=O)N(CC(=O)Nc3cc(C)on3)C2=O)cc1OC	NR1D1 modulator 49 | NR1D1 mod conf 27
CC(C)(NS(=O)(=O)OCC(Cl)(Cl)Cl)c1ccccc1	none
COc1ccc(Cc2nnc(NC(=O)c3ccc(OC)c(OC)c3)s2)cc1	none
O=C(Nc1ccccc1)c1ccc(N2CCN(c3ccccn3)CC2)c(S(=O)(=O)N2CCOCC2)c1	none
Cc1ccc2c(c1)sc(=NC(=O)c1cccs1)n2C	NR1D1 modulator 43 | NR1D1 mod conf inactive
COC(=O)C1=C(C)N(Cc2ccccc2C(F)(F)F)C(=NCc2ccc(C(F)(F)F)cc2)NC1CCc1ccccc1 (stereo unspecified)	none (no result: SKN-1 inh, NR2E3 ag-1, MT1-MMP act inh, NR2E3 ag-2)
C[N+](C)(C)CCOP(=O)([O-])OP(=O)(O)OC[C@H]1OC(n2ccc(N)nc2=O)[C@H](O)[C@@H]1O (stereo partly specified)	none (no result: PG9 Ab binder, SKN-1 inh, NR2E3 ag-1, MT1-MMP act inh, NR2E3 ag-2)
CC(=O)c1cc2c(cc1NC(=O)c1ccc(C)cc1)OCCO2	NR1D1 modulator 28 | NR1D1 mod conf inactive
O=c1c2ccc(F)cc2nc2sc(Nc3ccc4c(c3)CCC4)nn12	NR1D1 modulator 74 (no result: PG9 Ab binder, SKN-1 inh, NR2E3 ag-1, MT1-MMP act inh, NR2E3 ag-2) | NR1D1 mod conf inactive
Cc1cc(-c2ccc(S(=O)(=O)NCc3ccc(F)cc3)cc2)on1	none
Cc1cccc(N(C)S(=O)(=O)c2ccc3[nH]cc(C(=O)N4CCOCC4)c(=O)c3c2)c1	none
COc1ccccc1N1C(=O)c2cccc3c(N(C)CCO)ccc(c23)C1=O	NR1D1 modulator 30 | NR1D1 mod conf 37 | RORg DNA counter inactive
O=S1(=O)CC2c3ccccc3CCN2CN1Cc1ccccc1 (stereo unspecified)	none (no result: PG9 Ab binder, SKN-1 inh, NR2E3 ag-1, MT1-MMP act inh, NR2E3 ag-2)
C[C@]12Cc3ccccc3C1CC1=N[C@@H](c3ccc(C(F)(F)F)cc3)O[C@@]13C[C@@H]2C(=O)N3Cc1ccncc1 (stereo partly specified)	none (no result: SKN-1 inh, NR2E3 ag-1, MT1-MMP act inh, NR2E3 ag-2)
O=C(NCCc1ccc(Cl)cc1)c1ccc2nccnc2c1	NR1D1 modulator 14 | NR1D1 mod conf inactive
COC(=O)[C@@]12CCCCC=C1N(CCc1ccc(Cl)cc1)C(=O)[C@H]2CC(=O)NCc1cccc2ccccc12	none (no result: PG9 Ab binder, SKN-1 inh, NR2E3 ag-1, MT1-MMP act inh, NR2E3 ag-2)
COC(=O)c1[nH]c2c(c1C)C(=O)CC(c1cc(OC)c(OC)c(OC)c1)C2 (stereo unspecified)	none
CC1=Nc2ccccc2/C1=C/c1sc(=S)n(-c2cccc(C(=O)O)c2)c1O	NR1D1 modulator 48 (no result: NR2E3 ag-2) | NR1D1 mod conf 52 | RORg DNA counter inactive
COc1ccccc1N1C(=O)c2cccc3c(C(=O)O)ccc(c23)C1=O	none
O=c1c2ccccc2nc2sc(Nc3cccc(Cl)c3)nn12	NR1D1 modulator 127 | NR1D1 mod conf 88 | RORg DNA counter inactive
O=C(CSc1nnc(-c2ccccc2)n1-c1ccccc1)Nc1ccc(Oc2ccccc2)cc1	none (no result: PG9 Ab binder, SKN-1 inh, NR2E3 ag-1, MT1-MMP act inh, NR2E3 ag-2)
